MIC, Average survival and Survival data for 17 compounds are collected here from ChEMBL document CHEMBL1121642, “Synthesis and antiherpetic activity of some 4-[(aryloxy)alkyl]pyrazoles” (1981).

The structures appear in SMILES notation. ≈ marks a conversion by molar mass, not a printed value. Calls of active or inactive are those of the source. No cut-off for these calls is given here.

In assay [1] the test system is Human alphaherpesvirus 2. In words: Tested in vitro for minimum inhibitory activity against Herpes simplex virus type -2 (HSV-2). The class given is functional.
Assay [2] relates to Mus musculus. In words: Effect on the survival rate of mouse infected with herpes genitalis (HSV-2) administered intravaginally at 5% dosage twice in a day. It counts as functional. Summed up:
(§1)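 HSV-2 mouse genital model, infected intravaginally. Drug prepared in water + 1% gum tragacanth and given intravaginally b.i.d. via saturated cotton tampons, starting 4 h postinfection. Tampons were re-dosed with 0.02 mL 6 h after insertion and replaced daily. Test ended at day 14, with survivors assigned survival time >14 days. Read-out: % survival and average survival time.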

For assay [3], the system named is Mus musculus. Nature of the assay: Effect on the survival rate of mouse infected with herpes genitalis (HSV-2) administered intravaginally at 2% dosage twice in a day. The class given is functional. The gist of the method:
as §1

Assay [4] relates to Human alphaherpesvirus 2. Nature of the assay: Tested in vitro for minimum inhibitory activity against Herpes simplex virus type -2 (HSV-2); Inactive. The class given is functional, organism-based.

Consider `CCCn1nc(C)c(CCCCCCOc2ccc(OC)cc2Cl)c1C`, for which, in the assay on Human alphaherpesvirus 2 [1], the MIC stood at 1.5 µg/mL (≈ 3.96 µM).

`CCc1n[nH]c(CC)c1CCCCCCOc1ccc([S+](C)[O-])cc1Cl` (stereo not drawn) gave an MIC against Human alphaherpesvirus 2 [1] of 3 µg/mL (≈ 7.56 µM).

`CCc1nn(C)c(CC)c1CCCCCOc1ccc(OC)cc1Cl` showed an MIC against Human alphaherpesvirus 2 [1] of 3 µg/mL (≈ 8.22 µM).

`Nc1ncnc2c1ncn2[C@@H]1O[C@H](CO)[C@@H](O)[C@@H]1O` [VIDARABINE]: in the assay on Mus musculus [2], the Average survival is >13 days and the Survival was found to be 60%. Further, in the assay with Mus musculus [3], the Average survival is >9 days and the Survival was 10%.

Turning to `CCc1n[nH]c(CC)c1CCCCCCOc1ccc([N+](=O)[O-])cc1Cl`, in the assay on Human alphaherpesvirus 2 [4], the MIC result was “inactive”.

Compound `CCc1nn(-c2ccccc2)c(CC)c1CCCCCCOc1ccc(OC)cc1Cl` registered an MIC in the assay with Human alphaherpesvirus 2 [1] of 3 µg/mL (≈ 6.8 µM).

Consider `CCc1nn(C(C)=O)c(CC)c1CCCCCCOc1ccc(OC)cc1Cl`, for which the MIC result in the assay on Human alphaherpesvirus 2 [4] was “inactive”.

In the assay on Human alphaherpesvirus 2 [1], `CCc1nn(CCN(C)C)c(CC)c1CCCCCCOc1ccc(OC)cc1Cl` returned an MIC of 6 µg/mL (≈ 13.8 µM).

With `COc1ccc(OCCCCCCc2c(C)nn(C)c2C)c(Cl)c1`, in the assay with Human alphaherpesvirus 2 [1], the MIC worked out at 0.7 µg/mL (≈ 1.99 µM).

`CCc1n[nH]c(CC)c1CCCCCCOc1ccc(O)cc1Cl` had an MIC in the assay with Human alphaherpesvirus 2 [1] of 12 µg/mL (≈ 34.2 µM).

On to `O=c1[nH]c(=O)n([C@H]2C[C@H](O)[C@@H](CO)O2)cc1I` [IDOXURIDINE], for which, in the assay on Mus musculus [2], the Average survival was >9 days and the Survival came out at 10%. In addition, in the assay on Mus musculus [3], the Average survival was >11 days and the Survival was 40%.

With `CCc1n[nH]c(CC)c1CCCCCCOc1ccc(OC)cc1`, the MIC result with Human alphaherpesvirus 2 [4] is “inactive”.

With `COc1ccc(OCCCCCCc2c(-c3ccccc3)n[nH]c2-c2ccccc2)c(Cl)c1`, the MIC with Human alphaherpesvirus 2 [1] came to 3 µg/mL (≈ 6.51 µM).

Turning to `CCc1n[nH]c(CC)c1CCCCOc1ccc(OC)cc1Cl`, the MIC against Human alphaherpesvirus 2 [1] worked out at 6 µg/mL (≈ 17.8 µM).

As to `CCc1nn(CC(=O)O)c(CC)c1CCCCCCOc1ccc(OC)cc1Cl`, the MIC entry in the assay with Human alphaherpesvirus 2 [4] is “inactive”.

Consider `CCc1n[nH]c(CC)c1CCCCCCOc1ccc(Br)cc1`, for which the MIC entry with Human alphaherpesvirus 2 [4] was “inactive”.

`CCc1nn(C(=O)CCCN2CCOCC2)c(CC)c1CCCCCCOc1ccc(OC)cc1Cl`: in the assay on Human alphaherpesvirus 2 [1], the MIC was determined as 3 µg/mL (≈ 5.77 µM).
